These results are taken from ChEMBL document CHEMBL3352332, “Synthesis and SAR study of novel anticancer and antimicrobial naphthoquinone amide derivatives” (Bioorg Med Chem Lett, 2014).

For assay [1], the system named is Staphylococcus aureus. Put plainly: Antibacterial activity against methicillin-resistant Staphylococcus aureus at 100 ug/well after 24 hrs by well diffusion assay. Conditions: for zone of inhibition at 100 µg/disc: read-out: DIZ. The assay is classed as functional. The method in brief: (§1)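 Agar well diffusion on Mueller Hinton agar: 17 h cultures swabbed over the surface, wells cut with a cork borer after 10 min. Each well loaded with 10 µl of a 10 mg/mL DMSO stock (100 µg/well), with a DMSO control well. Plates incubated at 37 °C for 24 h. Zone of inhibition diameter measured in mm.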
For orientation: In agar diffusion tests the substance spreads into inoculated agar from a disc or well.

For assay [2], the system named is Candida albicans. Put plainly: Antifungal activity against fluconazole-resistant Candida albicans by NCCLS method. The class given is functional.
Assay [3] deals with Candida albicans. Put plainly: Antifungal activity against fluconazole-resistant Candida albicans at 100 ug/well after 24 hrs by well diffusion assay. The assay is classed as functional. Conditions: for zone of inhibition at 100 µg/disc: read-out: DIZ. The method in brief: as §1
Assay [4] deals with Staphylococcus aureus. Put plainly: Antibacterial activity against methicillin-resistant Staphylococcus aureus by NCCLS method. The class given is functional.
The next assay deals with Pseudomonas aeruginosa. Put plainly: Antibacterial activity against Pseudomonas aeruginosa MTCC 201 at 100 ug/well after 24 hrs by well diffusion assay. The class given is functional. The method in brief:
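17 h bacterial cultures swabbed onto Mueller Hinton agar; after 10 min wells were cut with a cork borer and loaded with compound from a 10 mg/mL stock, with a DMSO control. Plates were held at 37 °C for 24 h, and susceptibility was read as the diameter of the zone of inhibition in mm.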

Another assay concerns HeLa. Put plainly: Cytotoxicity against human HeLa cells assessed as reduction in cell viability after 48 hrs by MTT assay. The class given is functional, cell-based. Background: Tetrazolium dyes change colour on reduction, which living cells bring about.
In a further assay the test system is SAS. Put plainly: Cytotoxicity against human SAS cells assessed as reduction in cell viability after 48 hrs by MTT assay. The assay is classed as functional, cell-based.

≈ marks a conversion by molar mass, not a printed value. Calls of active or inactive are those of the source. No cut-off for these calls is given here.

Consider `COC(=O)[C@H](CC(C)C)NC(=O)CSC1=CC(=O)c2cccc(OC)c2C1=O`, for which the zone of inhibition at 100 µg/disc in the assay with Staphylococcus aureus [1] worked out at 11 mm; in the assay on Candida albicans [3] it was 12 mm. Further, the minimal inhibitory concentration (MIC) against Candida albicans [2] and with Staphylococcus aureus [4] was 7.8 µg/mL (≈ 19.2 µM) in each case. For the same compound, in the assay with Pseudomonas aeruginosa, the “diameter of the inhibition zone (DIZ)” value is “inactive”.

On to `COC(=O)[C@@H](NC(=O)CSC1=C(C)C(=O)c2cccc(OC)c2C1=O)C(C)C`, for which the zone of inhibition at 100 µg/disc with Staphylococcus aureus [1] stood at 12 mm; with Candida albicans [3], 13 mm. Also, the minimum inhibitory concentration (MIC) (commonly the lowest concentration found to suppress growth) against Candida albicans [2] was determined as 7.8 µg/mL (≈ 19.2 µM); against Staphylococcus aureus [4] it was 15.6 µg/mL (≈ 38.5 µM). In addition, the “diameter of the inhibition zone (DIZ)” value in the assay with Pseudomonas aeruginosa was “inactive”.

For `COC(=O)[C@H](C)NC(=O)CSC1=CC(=O)c2cccc(OC)c2C1=O`, in the assay on Staphylococcus aureus [1], the zone of inhibition at 100 µg/disc turned out to be 15 mm. Further, the “diameter of the inhibition zone (DIZ)” value in the assay on Candida albicans [3] and in the assay on Pseudomonas aeruginosa was “inactive” throughout. Moreover, inhibition of growth against Staphylococcus aureus [4] (MIC) required 7.8 µg/mL (≈ 21.5 µM).

In the case of `OC(Cn1cncn1)(Cn1cncn1)c1ccc(F)cc1F`, the “diameter of the inhibition zone (DIZ)” value with Staphylococcus aureus [1], in the assay on Candida albicans [3] and with Pseudomonas aeruginosa was “inactive” each time.

For `CC[C@H](C)[C@H](NC(=O)CSC1=C(C)C(=O)c2ccccc2C1=O)C(=O)OC`, the figures for the zone of inhibition at 100 µg/disc with Staphylococcus aureus [1] and in the assay with Candida albicans [3] were 16 mm and 19 mm, respectively. For the same compound, the MIC against Candida albicans [2] and in the assay with Staphylococcus aureus [4] was 15.6 µg/mL (≈ 40.1 µM) in each case. In the assay with Pseudomonas aeruginosa, the “diameter of the inhibition zone (DIZ)” value is “inactive”.

As for `O=C1C=C(O)C(=O)c2ccccc21` [LAWSONE], the zone of inhibition at 100 µg/disc in the assay on Staphylococcus aureus [1] came to 12 mm; with Candida albicans [3] it was 14 mm. In addition, the MIC worked out at 250 µg/mL (≈ 1440 µM) against Candida albicans [2] and 125 µg/mL (≈ 718 µM) against Staphylococcus aureus [4]. The half-inhibitory concentration (IC50) in the assay with HeLa and with SAS was above 100 µM in each case. Moreover, the “diameter of the inhibition zone (DIZ)” value in the assay with Pseudomonas aeruginosa is “inactive”.

For the compound `COC(=O)[C@H](Cc1ccccc1)NC(=O)CSC1=C(OC)C(=O)c2ccccc2C1=O`, the zone of inhibition at 100 µg/disc with Staphylococcus aureus [1] came out at 14 mm. Besides, the “diameter of the inhibition zone (DIZ)” value with Candida albicans [3] and in the assay on Pseudomonas aeruginosa was “inactive” throughout. It took 62.5 µg/mL (≈ 142 µM) to inhibit growth against Staphylococcus aureus [4] (MIC).

As to `COC(=O)CCCNC(=O)CSC1=CC(=O)c2cccc(OC)c2C1=O`, in the assay with Staphylococcus aureus [1], the zone of inhibition at 100 µg/disc came to 12 mm. Besides, the “diameter of the inhibition zone (DIZ)” value with Candida albicans [3] and with Pseudomonas aeruginosa was “inactive” each time.

For `COC(=O)[C@H](CC(C)C)NC(=O)CSC1=C(C)C(=O)c2cccc(OC)c2C1=O`, the zone of inhibition at 100 µg/disc with Staphylococcus aureus [1] was determined as 21 mm; in the assay on Candida albicans [3], 25 mm. Moreover, the minimal inhibitory concentration (MIC) in the assay on Candida albicans [2] and with Staphylococcus aureus [4] was 7.8 µg/mL (≈ 18.6 µM) throughout. Besides, the values for the 50% inhibitory concentration (IC50) in the assay with HeLa and with SAS were above 100 µM and 78.5 µM, respectively. Besides, the “diameter of the inhibition zone (DIZ)” value in the assay with Pseudomonas aeruginosa is “inactive”.

With `COC(=O)CNC(=O)CSC1=C(OC)C(=O)c2ccccc2C1=O`, the zone of inhibition at 100 µg/disc with Staphylococcus aureus [1] was 17 mm; with Candida albicans [3], 16 mm. Besides, the MIC with Candida albicans [2] and against Staphylococcus aureus [4] was 15.6 µg/mL (≈ 44.7 µM) in each case. The IC50 (usually the concentration that gives 50% inhibition) in the assay with HeLa is 77.5 µM; with SAS, 12 µM. Further, the “diameter of the inhibition zone (DIZ)” value in the assay with Pseudomonas aeruginosa was “inactive”.

With `COC(=O)[C@H](Cc1ccccc1)NC(=O)CSC1=C(C)C(=O)c2cccc(OC)c2C1=O`, the figures for the zone of inhibition at 100 µg/disc in the assay on Staphylococcus aureus [1] and in the assay on Candida albicans [3] were 15 mm and 13 mm, respectively. Also, the MIC with Candida albicans [2] and in the assay on Staphylococcus aureus [4] was 125 µg/mL (≈ 276 µM) in each case. The IC50 is above 100 µM with HeLa and 56.5 µM in the assay on SAS. For the same compound, in the assay with Pseudomonas aeruginosa, the “diameter of the inhibition zone (DIZ)” value was “inactive”.

Consider `COC(=O)[C@@H](NC(=O)CSC1=C(OC)C(=O)c2ccccc2C1=O)C(C)C`, for which the zone of inhibition at 100 µg/disc with Staphylococcus aureus [1] was determined as 18 mm; in the assay on Candida albicans [3], 20 mm. For the same compound, the MIC with Candida albicans [2] and with Staphylococcus aureus [4] was 15.6 µg/mL (≈ 39.9 µM) each time. In addition, the IC50 is 93.5 µM in the assay with HeLa and 56 µM in the assay on SAS. Besides, the “diameter of the inhibition zone (DIZ)” value with Pseudomonas aeruginosa was “inactive”.

Consider `COC(=O)[C@@H](NC(=O)CSC1=C(C)C(=O)c2ccccc2C1=O)C(C)C`, for which the zone of inhibition at 100 µg/disc in the assay on Staphylococcus aureus [1] and in the assay with Candida albicans [3] was 19 mm throughout. Also, the MIC with Candida albicans [2] and against Staphylococcus aureus [4] was 15.6 µg/mL (≈ 41.6 µM) throughout. Also, the IC50 stood at 20 µM in the assay with HeLa and 16 µM in the assay on SAS. Also, in the assay on Pseudomonas aeruginosa, the “diameter of the inhibition zone (DIZ)” value was “inactive”.

Consider `COC(=O)CCCNC(=O)CSC1=C(OC)C(=O)c2ccccc2C1=O`, for which the zone of inhibition at 100 µg/disc with Staphylococcus aureus [1] and in the assay with Candida albicans [3] was 26 mm each time. Further, the MIC against Candida albicans [2] and against Staphylococcus aureus [4] was 15.6 µg/mL (≈ 41.3 µM) each time. For the same compound, the concentration for half-maximal inhibition (IC50) with HeLa turned out to be 24 µM; in the assay with SAS it was 24.5 µM. Further, in the assay with Pseudomonas aeruginosa, the “diameter of the inhibition zone (DIZ)” value is “inactive”.
